This is an account of results in article PMC2878397 (Journal of natural products, 2010).

Assay [1] concerns HT-29 human colon cancer cells. The assay can be described thus: Cytotoxicity assay against HT-29 cells. The note with it: for IC50: Homo sapiens, HT-29, 72 h, read-out: cytotoxicity ED50; for cytotoxicity ED50: HT-29 cells, three days incubation, SRB. It is filed as cell-based. A digest of the protocol:
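Trypsinized HT-29 cells seeded in 96-well plates with test compound in DMSO; DMSO-only wells as negative control, paclitaxel as positive control. Incubated 3 days at 37 °C, 5% CO2. Cells fixed, held 30 min at room temperature, water-washed, air-dried overnight, then stained with sulforhodamine B. Dye released in tris-base buffer, absorbance read at 515 nm. Cytotoxicity calculated against negative control, reported as ED50 (μM).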

The target of another assay is T1, NF-κB p50 (Homo sapiens, UniProt P19838).
T1 sequence (P19838 1-433 limits assumed): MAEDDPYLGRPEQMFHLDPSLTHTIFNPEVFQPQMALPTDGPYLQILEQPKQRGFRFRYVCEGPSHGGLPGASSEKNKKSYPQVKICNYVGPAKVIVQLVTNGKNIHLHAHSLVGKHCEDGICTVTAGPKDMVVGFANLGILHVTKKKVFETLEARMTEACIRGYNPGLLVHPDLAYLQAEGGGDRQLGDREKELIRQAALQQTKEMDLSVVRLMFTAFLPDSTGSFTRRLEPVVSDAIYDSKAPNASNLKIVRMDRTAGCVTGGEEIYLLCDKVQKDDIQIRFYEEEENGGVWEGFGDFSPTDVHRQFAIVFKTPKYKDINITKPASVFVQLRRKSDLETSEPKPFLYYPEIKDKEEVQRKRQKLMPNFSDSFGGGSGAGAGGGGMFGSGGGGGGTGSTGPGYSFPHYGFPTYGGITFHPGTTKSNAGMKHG
The assay can be described thus: Enzyme-based ELISA NF-κB p50 assay. It is filed as biochemical. For orientation: ELISA stands for enzyme-linked immunosorbent assay.

For another assay, the target named is NF-κB p65 (Homo sapiens, UniProt Q04206). Put plainly: Enzyme-based ELISA NF-κB p65 assay. The format is biochemical.
Sequence of NF-κB p65 (Q04206 whole entry, one chain of several): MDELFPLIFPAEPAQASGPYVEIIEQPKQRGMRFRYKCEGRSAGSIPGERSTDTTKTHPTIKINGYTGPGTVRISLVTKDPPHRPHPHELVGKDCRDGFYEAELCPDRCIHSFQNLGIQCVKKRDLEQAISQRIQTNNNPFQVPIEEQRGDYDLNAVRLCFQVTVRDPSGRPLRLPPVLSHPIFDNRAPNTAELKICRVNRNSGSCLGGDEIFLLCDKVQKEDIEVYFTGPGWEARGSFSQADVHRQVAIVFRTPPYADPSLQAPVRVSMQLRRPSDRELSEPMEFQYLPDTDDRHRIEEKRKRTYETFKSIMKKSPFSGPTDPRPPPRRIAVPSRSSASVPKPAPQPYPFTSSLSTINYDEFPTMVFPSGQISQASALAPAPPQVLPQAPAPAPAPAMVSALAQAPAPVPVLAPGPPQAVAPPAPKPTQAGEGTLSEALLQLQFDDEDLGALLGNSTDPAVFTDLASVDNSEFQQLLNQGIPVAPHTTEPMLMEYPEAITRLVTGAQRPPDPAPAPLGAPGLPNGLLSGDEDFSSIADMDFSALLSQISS
In another assay the test system is 9KB. As to conditions: 9KB in vitro test system; cited from earlier work.
A further assay relates to 9PS. As to conditions: 9PS in vitro test system; cited from earlier work.
In another assay the test system is P388 leukemia cells. As to conditions: cited from earlier work.

Where two headings read alike, the source gives them in different places. A value given as a limit tells only on which side of the number the result lay.

Take `COc1cc(O)c2c(=O)c3cc4c5c(c(O)cc(O)c5c3oc2c1)OC4(C)C` [artonin K]: the IC50 in assay [1] was greater than 10 µM.

`C=C(C)c1cc2c(=O)c3c(O)c(CC=C(C)C)c(O)cc3oc2c2c1C(=O)C(O)=C(CC=C(C)C)C2=O` [Compound 3, 4,8,10-trihydroxy-5-isopropenyl-2,9-bis(3-methyl-2-butenyl)-7-benzo[c]xanthen-2,4,7-trione]: the “cytotoxicity ED50” value in assay [1] was greater than 10 µM.

Consider `C=C(C)[C@H]1Cc2c(oc3cc(O)c(CC=C(C)C)c(O)c3c2=O)C2=C1C(=O)C(O)=C(CC=C(C)C)C2=O` [Compound 6, artonin O], for which the IC50 against NF-κB p50 and against NF-κB p65 was greater than 10 µM each time.

In the case of “3-hydroxy-4,3′,5′-trimethoxy-trans-stilbene [Compound 9]”, the results for the “cytotoxicity ED50” value (in the assay on 9KB; in assay [1]; with 9PS) were 0.01 µg/mL, 8.7 µM and 0.1 µg/mL, respectively. Further, the IC50 on NF-κB p50 (read-out: NF-κB p50 inhibition IC50, HeLa nuclear extract, ELISA) was greater than 10 µM; on NF-κB p65 (read-out: NF-κB p65 inhibition IC50, HeLa nuclear extract, ELISA), greater than 10 µM.

On to `C=C(C)[C@H]1Cc2c(oc3c(CC=C(C)C)c(O)c(CC=C(C)C)c(O)c3c2=O)-c2c(O)cc(O)c(O)c21` [Compound 1, (5R)-5,6-dihydro-1,3,4,8,10-pentahydroxy-5-isopropenyl-9,11-bis(3-methyl-2-butenyl)-7H-benzo[c]xanthen-7-one], for which the IC50 is 2 µM at NF-κB p50 and greater than 10 µM against NF-κB p65.

Consider `CC1(C)C=Cc2cc3c(cc2O1)Oc1cc(O)ccc1C(O)=C3` [Compound 5, 2,2-dimethyl-2H-benzo{6,7-oxepino[3,2-g]}chromene-7,10-diol], for which the IC50 was 10.7 µM in assay [1], greater than 10 µM at NF-κB p50 and greater than 10 µM against NF-κB p65.

With `CC1(C)C=Cc2c(cc(O)c3c(=O)c4c(oc23)-c2c(O)cc(O)c3c2C(C4)C(C)(C)O3)O1` (stereo not shown) [Compound 8, cycloartobiloxanthone], the IC50 against NF-κB p50 and against NF-κB p65 was greater than 10 µM each time.

For `CC(C)=CCc1c(O)c(CC=C(C)C)c2oc3c(c(=O)c2c1O)C(C=C(C)C)Oc1cc(O)c(O)cc1-3` (stereo not shown) [Compound 4, 2,3,8,10-tetrahydroxy-6-(2-methylpropenyl)-9,11-bis(3-methyl-2-butenyl)-6H[1]benzopyrano[4,3-b]benzopyran-7-one], the IC50 on NF-κB p50 and against NF-κB p65 was greater than 10 µM in each case.

Consider `C=C(C)[C@H]1Cc2c(oc3c4c(cc(O)c3c2=O)OC(C)(C)C=C4)-c2c(O)cc(O)c(O)c21` [Compound 7, artobiloxanthone], for which the “cytotoxicity ED50” value in assay [1] was greater than 10 µM. In addition, the results for the IC50 on NF-κB p50 and at NF-κB p65 were 3.7 µM and 2.3 µM, respectively.

For `CC(C)=CCc1c(-c2cc(O)c(O)cc2O)oc2c3c(cc(O)c2c1=O)OC(C)(C)C=C3` [artonin E], the “cytotoxicity ED50” value in the assay on P388 leukemia cells was 0.06 µg/mL.
